Calls of active or inactive are those of the source. The rule behind the calls is not given here.
Key:
[1] = biological target: T1, NF-kappa-B inhibitor alpha (Homo sapiens) (UniProt P25963); assay: Inhibition of TNFalpha-induced IkappaBalpha (unknown origin) degradation expressed in human HeLa cells at 50 uM pretreated […] before TNFalpha addition […] by ELISA; assay type: cell-based
T1 sequence (whole entry): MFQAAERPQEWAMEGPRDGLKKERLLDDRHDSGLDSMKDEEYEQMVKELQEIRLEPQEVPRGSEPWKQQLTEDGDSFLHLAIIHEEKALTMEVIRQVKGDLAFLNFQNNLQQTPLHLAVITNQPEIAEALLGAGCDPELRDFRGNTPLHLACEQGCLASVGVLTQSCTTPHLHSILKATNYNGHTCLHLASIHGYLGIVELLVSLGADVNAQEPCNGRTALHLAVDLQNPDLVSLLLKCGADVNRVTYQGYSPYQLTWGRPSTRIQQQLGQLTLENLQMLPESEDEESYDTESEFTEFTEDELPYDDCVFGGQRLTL

[2] = Inhibition of TNFalpha-induced NF-kappaB activation (unknown origin) expressed in human HeLa cells pretreated 30 mins before TNFalpha addition after 7 hrs by luciferase reporter gene assay; assay type: cell-based
Method in brief: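 HeLa cells stably transfected with an NF-κB reporter construct, stimulated with TNF-α; IC50 values are means of three independent experiments, with standard deviation.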

HeLa [3] = assay: Ratio of IC50 for TNFalpha-induced NF-kappaB (unknown origin) activation expressed in human HeLa cells to IC50 for TNFalpha-induced IkappaBalpha (unknown origin) phosphorylation expressed in human HeLa cells; assay type: cell-based
HeLa [4] = assay: Inhibition of NF-kappaB (unknown origin) expressed in human HeLa cells assessed as inhibition of TNFalpha-induced p50 nuclear translocation pretreated 30 mins before TNFalpha addition measured after 15 mins by Western blot analysis
HeLa [5] = assay: Inhibition of NF-kappaB (unknown origin) expressed in human HeLa cells assessed as inhibition of TNFalpha-induced DNA binding of RelA pretreated 30 mins before TNFalpha addition measured after 30 mins by EMSA
HeLa [6] = assay: Inhibition of NF-kappaB (unknown origin) expressed in human HeLa cells assessed as inhibition of TNFalpha-induced DNA binding of p50 pretreated 30 mins before TNFalpha addition measured after 30 mins by EMSA
HeLa [7] = assay: Inhibition of NF-kappaB (unknown origin) expressed in human HeLa cells assessed as inhibition of TNFalpha-induced RelA nuclear translocation pretreated 30 mins before TNFalpha addition measured after 15 mins by Western blot analysis
HeLa [8] = assay: Inhibition of NF-kappaB (unknown origin) expressed in human HeLa cells assessed as inhibition of TNFalpha-induced p50 nuclear translocation at 100 uM […] by Western blot analysis; assay type: cell-based
Method in brief: (§1)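 HeLa cells pretreated 30 min with a range of compound concentrations or DMSO, then stimulated with TNF-α (50 ng/mL) for 15 min. Cytoplasmic and nuclear fractions were immunoblotted for RelA and p50. Tubulin marked the cytoplasmic fraction and PARP the nuclear fraction.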

HeLa [9] = assay: Inhibition of NF-kappaB (unknown origin) expressed in human HeLa cells assessed as inhibition of TNFalpha-induced RelA nuclear translocation at 100 uM […] by Western blot analysis; assay type: cell-based; method in brief: as §1

Structure (SMILES) | IC50 [2] | inhibition [1] | other results
CC1=C(C)C(=O)O[C@@H]([C@](C)(O)[C@]2(O)CC[C@@]3(O)[C@@H]4C[C@H]5O[C@]56CC=CC(=O)[C@]6(C)[C@H]4CC[C@]23C)C1 [WITHANOLIDE E] | 0.98 µM | 46.8% | Ratio IC50 (HeLa [3]): 10
C[C@H]1C(=O)OC[C@H]1C[C@@H](O)[C@](C)(O)[C@]1(O)CC[C@@]2(O)[C@@H]3CC=C4CC=CC(=O)[C@]4(C)[C@H]3CC[C@]12C | 33.2 µM | – | –
C[C@@]12C[C@H]3OC(=O)[C@@H]1CO[C@@]14O[C@]5(C2C1=O)[C@@](O)(CC[C@H]1[C@H]4C[C@@H]2O[C@@]24CC=CC(=O)[C@]14C)C(=O)O[C@@]35C [PHYSALIN J] | 36.2 µM | – | –
C[C@]12C(=O)C=CCC1=CC[C@@H]1[C@@H]2CC[C@]2(O)C(=O)O[C@@]3(C)[C@H]4C[C@]5(C)[C@@H](CO[C@@]16O[C@@]32[C@H]5C6=O)C(=O)O4 [PHYSALIN B] | 6.07 µM | 7% | inhibition (HeLa [4]): Dose-dependent effect; inhibition (HeLa [5]): Dose-dependent effect; inhibition (HeLa [6]): Dose-dependent effect; inhibition (HeLa [7]): Dose-dependent effect
CC1=C(C)C(=O)O[C@@H]([C@](C)(O)C2=CC[C@@]3(O)[C@@H]4CC=C5CC=CC(=O)[C@]5(C)[C@H]4CC[C@]23C)C1 | 20.8 µM | – | –
C[C@@]12C[C@H]3OC(=O)[C@]1(O)CO[C@]14O[C@@]5([C@H]2C1=O)[C@@]3(C)OC(=O)[C@@]5(O)CC[C@H]1[C@H]4C[C@@H]2O[C@@]23CC=CC(=O)[C@]13C [25-HYDROXY PHYSALIN J] | > 50 µM | – | –
C[C@H]1C(=O)OC[C@H]1C[C@@H](O)[C@](C)(O)[C@@]1(O)CC[C@@]2(O)[C@@H]3CC=C4CC=CC(=O)[C@]4(C)[C@H]3CC[C@]12C | 32.4 µM | – | –
C=C1C(=O)O[C@@H]2C[C@@]1(C)[C@@H]1C(=O)[C@]3(O)O[C@]14[C@@]2(C)OC(=O)[C@@]4(O)CC[C@H]1[C@H]3[C@H](O)C=C2CC=CC(=O)[C@@]21C [PHYSALIN A] | 22.7 µM | -3.4% | –
CC(=O)O[C@@H]1C(=O)O[C@@]2(C)[C@H]3C[C@]4(C)[C@@H](CO[C@@H]5O[C@]12[C@H]4C5=O)C(=O)O3 | > 200 µM | – | –
C[C@@]12C[C@H]3OC(=O)[C@@H]1CO[C@]14O[C@]5([C@H]2C1=O)[C@@](O)(CC[C@H]1[C@H]4C[C@H]2O[C@]24CC=CC(=O)[C@]14C)C(=O)O[C@@]35C [PHYSALIN F] | 2.53 µM | 45.2% | Ratio IC50 (HeLa [3]): 10
CC1=C(C)C(=O)O[C@@H]([C@](C)(O)[C@]2(O)CC[C@@]3(O)[C@@H]4CC=C5CC=CC(=O)[C@]5(C)[C@H]4CC[C@]23C)C1 [WITHANOLIDE F] | 2 µM | – | inhibition (HeLa [8]): Active; inhibition (HeLa [5]): Dose-dependent effect; inhibition (HeLa [6]): Dose-dependent effect; inhibition (HeLa [9]): Active
C=C1C(=O)O[C@@H]2C[C@@]1(C)[C@@H]1C(=O)[C@@H](O)O[C@@]13[C@H](OCc1ccccc1)C(=O)O[C@@]23C | 85.8 µM | – | –
CC1=C(C)C(=O)O[C@@H]([C@](C)(O)[C@H]2CC[C@@]3(O)[C@@H]4CC=C5CC=CC(=O)[C@]5(C)[C@H]4CC[C@]23C)C1 | 20.7 µM | – | –
C=C1C(=O)O[C@@H]2C[C@@]1(C)[C@@H]1C(=O)[C@]3(O)O[C@]14[C@@]2(C)OC(=O)[C@@]4(O)CC[C@H]1[C@H]3CC=C2CC=CC(=O)[C@@]21C | 6.54 µM | 0.8% | inhibition (HeLa [4]): Dose-dependent effect; inhibition (HeLa [7]): Dose-dependent effect

More lines, main results first:

IC50 [2] | Structure (SMILES) | inhibition [1] | other results
11.4 µM | C[C@]12C(=O)C=CCC1=C[C@@H](O)[C@@H]1[C@@H]2CC[C@@]2(O)C(=O)O[C@@]3(C)[C@H]4C[C@]5(C)[C@@H](CO[C@@]16O[C@]23[C@H]5C6=O)C(=O)O4 | -3.8% | –
> 50 µM | C[C@]12C(=O)C=CCC1=CC[C@@H]1[C@@H]2CC[C@]2(O)C(=O)O[C@@]3(C)[C@H]4C[C@@](C)([C@@H]5C(=O)[C@]1(O)O[C@@]532)[C@](C)(O)C(=O)O4 | – | –
43.6 µM | C[C@@]12C[C@H]3OC(=O)[C@@H]1CO[C@@H]1O[C@@]4([C@H](OCc5ccccc5)C(=O)O[C@@]34C)[C@H]2C1=O | – | –
104 µM | C#C[C@]12O[C@H]3OC[C@H]4C(=O)O[C@H](C[C@@]4(C)[C@@H]1C3=O)[C@]2(C)O | – | –
4.38 µM | C[C@@]12C[C@H]3OC(=O)[C@]1(O)CO[C@]14O[C@@]5([C@H]2C1=O)[C@@]3(C)OC(=O)[C@@]5(O)CC[C@H]1[C@H]4C[C@H]2O[C@]23CC=CC(=O)[C@]13C [25-HYDROXY PHYSALIN F] | 29% | Ratio IC50 (HeLa [3]): 10
> 50 µM | C[C@@H]1C(=O)O[C@@H]2C[C@@]1(C)[C@@H]1C(=O)[C@]3(O)O[C@]14[C@@]2(C)OC(=O)[C@@]4(O)CC[C@H]1[C@H]3[C@H](O)C=C2CC=CC(=O)[C@@]21C [PHYSALIN O] | – | –
> 200 µM | C[C@@]12C[C@H]3OC(=O)[C@@H]1CO[C@@H]1O[C@@]4([C@H](O)C(=O)O[C@@]34C)[C@H]2C1=O | – | –

— ChEMBL document CHEMBL2406967, “Contribution of Cage-Shaped Structure of Physalins to Their Mode of Action in Inhibition of NF-κB Activation” (ACS Med Chem Lett, 2013)
